Laboratory results published in ChEMBL document CHEMBL4028903 (J Med Chem, 2017).
Active and inactive are the calls of the source. The calls are words filed in the database; no cut-off is given here.

Tests used:
[1] = AUC in mouse at 10 mg/kg, po administered via gavage by LC-MS/MS analysis; format: ADME, organism-based; conditions: in vivo
In short: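 Single oral dose given as a suspension in 0.5% methylcellulose, 0.5% Tween80 and 99% water. Doses were 10 mg/kg in mouse, 1 mg/kg in rat and 2 mg/kg in dog.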

[2] = Clearance in rat at 3 mg/kg, iv by LC-MS/MS analysis; format: ADME, organism-based; conditions: in vivo
In short: (§1)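 Rats were dosed IV as a solution in 75% PEG300:25% D5W, or orally as a suspension in 0.5% methylcellulose, 0.5% Tween80 and 99% water.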

[3] = Volume of distribution at steady state in rat at 3 mg/kg, iv by LC-MS/MS analysis; format: ADME, organism-based; conditions: in vivo, read-out: Vdss; in short: as §1
[4] = Oral bioavailability in rat at 10 mg/kg administered via gavage by LC-MS/MS analysis; format: ADME, organism-based; conditions: in vivo; in short: as §1
[5] = biological target: T1, Bile acid receptor (Rattus norvegicus) (UniProt Q62735); test: Agonist activity at FXR in rat primary hepatocytes assessed as induction of SHP mRNA level after 24 hrs by qPCR analysis; format: cell-based
T1 sequence (whole entry): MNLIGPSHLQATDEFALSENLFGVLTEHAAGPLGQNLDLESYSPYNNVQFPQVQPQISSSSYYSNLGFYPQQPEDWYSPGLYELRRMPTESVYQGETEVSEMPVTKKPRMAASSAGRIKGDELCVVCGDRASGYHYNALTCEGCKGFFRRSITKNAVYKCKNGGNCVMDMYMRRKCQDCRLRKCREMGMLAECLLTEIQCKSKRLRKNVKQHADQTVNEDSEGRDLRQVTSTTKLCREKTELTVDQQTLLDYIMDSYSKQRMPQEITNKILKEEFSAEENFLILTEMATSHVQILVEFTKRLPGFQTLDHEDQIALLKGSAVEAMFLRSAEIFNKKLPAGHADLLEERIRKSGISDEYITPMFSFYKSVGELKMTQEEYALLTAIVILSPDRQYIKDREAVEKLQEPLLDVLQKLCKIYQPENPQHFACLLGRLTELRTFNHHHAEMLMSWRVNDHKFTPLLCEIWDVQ

Rattus norvegicus [6] = test: In vivo agonist activity at FXR in Sprague-Dawley rat assessed as induction of BSEP mRNA level in liver at 0.003 mg/kg, po qd for 14 days measured 7 hrs post last dose on day 14 by qPCR analysis; format: functional, organism-based
Rattus norvegicus [7] = test: In vivo agonist activity at FXR in po dosed Sprague-Dawley rat assessed as induction of BSEP mRNA level in liver administered once daily for 14 days measured 7 hrs post last dose on day 14 by qPCR analysis; format: functional
Rattus norvegicus [8] = test: In vivo agonist activity at FXR in po dosed Sprague-Dawley rat assessed as downregulation of CYP8B1 mRNA level in liver administered once daily for 14 days measured 7 hrs post last dose on day 14 by qPCR analysis; format: functional
Rattus norvegicus [9] = test: In vivo agonist activity at FXR in po dosed Sprague-Dawley rat assessed as induction of SHP mRNA level in ileum administered once daily for 14 days measured 7 hrs post last dose on day 14 by qPCR analysis; format: functional
Rattus norvegicus [10] = test: In vivo agonist activity at FXR in po dosed Sprague-Dawley rat assessed as induction of FGF15 protein level in plasma administered once daily for 14 days measured 24 hrs post last dose on day 14; format: functional, organism-based
[11] = Drug uptake in Sprague-Dawley rat liver at 1 mg/kg, po qd administered via gavage measured 1 hr post last dose on day 14 by LC-MS/MS analysis; format: ADME, organism-based; conditions: read-out: Drug uptake
In short: (§2)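 Drug concentration in liver was quantified from tissue homogenates, so these are total levels. Unbound liver concentration was not determined.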

[12] = Drug uptake in Sprague-Dawley rat plasma at 1 mg/kg, po qd administered via gavage measured 1 hr post last dose on day 14 by LC-MS/MS analysis; format: ADME, organism-based
[13] = Drug uptake in Sprague-Dawley rat liver at 0.3 mg/kg, po qd administered via gavage measured 7 hrs post last dose on day 14 by LC-MS/MS analysis; format: ADME, organism-based; conditions: read-out: Drug uptake; in short: as §2
[14] = Drug uptake in Sprague-Dawley rat liver at 0.01 mg/kg, po qd administered via gavage measured 7 hrs post last dose on day 14 by LC-MS/MS analysis; format: ADME, organism-based; conditions: read-out: Drug uptake; in short: as §2
[15] = Drug uptake in Sprague-Dawley rat plasma at 0.01 mg/kg, po qd administered via gavage measured 1 hr post last dose on day 14 by LC-MS/MS analysis; format: ADME, organism-based
Rattus norvegicus [16] = test: Dose normalized AUC (0 to 24 hrs) in Sprague-Dawley rat at 0.03 mg/kg, po qd administered via gavage measured on day 1 by LC-MS/MS analysis; format: ADME, organism-based; conditions: in vivo
Rattus norvegicus [17] = test: Dose normalized AUC (0 to 24 hrs) in Sprague-Dawley rat at 0.003 mg/kg, po qd administered via gavage measured on day 1 by LC-MS/MS analysis; format: ADME, organism-based; conditions: in vivo
[18] = AUC (0 to 24 hrs) in Sprague-Dawley rat at 3 mg/kg, po qd administered via gavage measured on day 11 by LC-MS/MS analysis; format: ADME, organism-based; set-up: dose 3 mg/kg, time < 24 hr, route oral; conditions: in vivo
[19] = AUC (0 to 24 hrs) in Sprague-Dawley rat at 0.1 mg/kg, po qd administered via gavage measured on day 11 by LC-MS/MS analysis; format: ADME, organism-based; set-up: time < 24 hr, dose 0.1 mg/kg, route oral; conditions: in vivo
[20] = AUC (0 to 24 hrs) in Sprague-Dawley rat at 0.03 mg/kg, po qd administered via gavage measured on day 1 by LC-MS/MS analysis; format: ADME, organism-based; set-up: time < 24 hr, dose 0.03 mg/kg, route oral; conditions: in vivo
[21] = Cmax in Sprague-Dawley rat at 3 mg/kg, po qd administered via gavage measured on day 1 by LC-MS/MS analysis; format: ADME, organism-based; set-up: dose 3 mg/kg, route oral; conditions: in vivo
[22] = Cmax in Sprague-Dawley rat at 0.03 mg/kg, po qd administered via gavage measured on day 11 by LC-MS/MS analysis; format: ADME, organism-based; set-up: dose 0.03 mg/kg, route oral; conditions: in vivo
[23] = Half life in mouse at 5 mg/kg, iv by LC-MS/MS analysis; format: ADME, organism-based; conditions: in vivo
In short: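 Single IV dose given as a solution. Mouse and rat received it in 75% PEG300:25% D5W. Dog received it in 20% PEG300, 5% solutol and 75% carbonate buffer pH = 8. Plasma was sampled for PK parameters.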

Rattus norvegicus [24] = test: In vivo agonist activity at FXR in po dosed Sprague-Dawley rat assessed as induction of SHP mRNA level in ileum administered as single dose measured 7 hrs post dose by qPCR analysis; format: functional, organism-based
[25] = Drug uptake in Sprague-Dawley rat liver at 3 mg/kg, po qd administered via gavage measured 1 hr post last dose on day 14 by LC-MS/MS analysis; format: ADME, organism-based; conditions: read-out: Drug uptake; in short: as §2
Mus musculus = test: Drug metabolism in mouse assessed as glycine conjugated metabolite formation at 5 mg/kg, iv or 10 mg/kg, po administered via gavage by LC-MS/MS analysis; format: ADME, organism-based; conditions: in vivo
Rattus norvegicus [26] = test: Drug metabolism in rat assessed as glycine conjugated metabolite formation at 3 mg/kg, iv or 1 mg/kg, po administered via gavage by LC-MS/MS analysis; format: ADME, organism-based; conditions: in vivo

`O=C(O)c1cc(F)c2nc(N3C4CCC3CC(OCc3c(-c5ccccc5OC(F)(F)F)noc3C3CC3)C4)sc2c1` (configuration not stated) gave an AUC [1] of 4.79 µM·h, a clearance [2] of 9 to 9.3 mL/min/kg and a Vd [3] of 0.72 L/kg. For the same compound, the bioavailability [4] was 20%, the Activity [5] was “Dose-dependent effect” and the Activity (Rattus norvegicus [6]) was “Active”. The ED50 (Rattus norvegicus [7]) was 0.02 mg/kg, the ED50 (Rattus norvegicus [8]) was 0.01 mg/kg and the ED50 (Rattus norvegicus [9]) was 0.01 mg/kg. The Activity (Rattus norvegicus [10]) was “inactive”, the concentration at 1 h [11] was 159 nM and the concentration at 1 h [12] was 16.4 nM. It also gave a concentration at 7 h [13] of 92.8 nM, a concentration at 7 h [14] of 5.18 nM and a concentration at 1 h [15] of 0.37 nM. The AUC/dose (Rattus norvegicus [16]) was 503 nM·h, the AUC/dose (Rattus norvegicus [17]) was 668 nM·h and the AUC at 24 h [18] was 1.69 µM·h. It also gave an AUC at 24 h [19] of 0.08 µM·h, an AUC(0-t) at 24 h [20] of 0.015 µM·h and a Cmax [21] of 172 nM. The Cmax [22] was 1.9 nM, the half-life [23] was 2.6 h and the Activity (Rattus norvegicus [24]) was “Dose-dependent effect”. For the same compound, the concentration at 1 h [25] was 872 nM, the Drug metabolism (Mus musculus) was “Metabolite_Notdetected” and the Drug metabolism (Rattus norvegicus [26]) was “Metabolite_Notdetected”.
